According to ChEMBL document CHEMBL4732199, “Potent and orally bioavailable CDK8 inhibitors: Design, synthesis, structure-activity relationship analysis and biological evaluation” (Eur J Med Chem, 2021):

Columns and labels:
[1] = Half life in Sprague-Dawley rat at 5 mg/kg, iv measured up to 24 hrs by LC-MS/MS analysis; assay type: ADME, organism-based; conditions: in vivo
HT-29 = experiment: Growth inhibition human HT-29 cells after 72 hrs by resazurin or MTT assay; assay type: functional
In short: (§1)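 Tumour cell lines kept in RPMI-1640, DMEM or MEM with 10% FBS at 37 °C, 5% CO2, mycoplasma-free. Exposure lasted 72 h. Viability was read by MTT for adherent solid-tumour lines and by resazurin for suspension leukaemia lines. GI50 came from nonlinear regression, given as mean ± standard deviation of at least two replicates unless stated otherwise.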

[2] = Toxicity in BALB/c mouse assessed as destruction of vessel walls at 70 mg/kg, po administered once daily for 7 days and measured on day 15; assay type: organism-based; conditions: in vivo, 168 h, time 7 day
A2780 = experiment: Growth inhibition human A2780 cells after 72 hrs by resazurin or MTT assay; assay type: functional; in short: as §1
PANC-1 = experiment: Growth inhibition human PANC-1 cells after 72 hrs by resazurin or MTT assay; assay type: functional; in short: as §1
[3] = Toxicity in BALB/c mouse assessed as infiltration of inflammatory cells at 70 mg/kg, po administered once daily for 7 days and measured on day 15; assay type: organism-based; conditions: in vivo, 168 h, time 7 day
MV4-11 = experiment: Growth inhibition of human MV4-11 cells after 72 hrs by resazurin staining based assay; assay type: functional
In short: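 MV4-11 leukaemia cells grown in medium with 10% FBS at 37 °C, 5% CO2. Growth was read by a 72-h resazurin viability assay. GI50 was obtained by nonlinear regression and reported as mean ± standard deviation of at least two replicates.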

KG-1 = experiment: Growth inhibition human KG-1 cells after 72 hrs by resazurin or MTT assay; assay type: functional; in short: as §1
MOLM-13 = experiment: Growth inhibition human MOLM-13 cells after 72 hrs by resazurin or MTT assay; assay type: functional; in short: as §1
[4] = Volume of distribution at steady state in Sprague-Dawley rat at 5 mg/kg, iv measured up to 24 hrs by LC-MS/MS analysis; assay type: ADME, organism-based; conditions: in vivo, read-out: Vdss
U-937 = experiment: Growth inhibition human U-937 cells after 72 hrs by resazurin or MTT assay; assay type: functional; in short: as §1
[5] = target: Protein kinase C theta type (Homo sapiens, UniProt Q04759); experiment: Inhibition of human full length PKCtheta using histone H1 as substrate incubated for 40 mins in presence of [gamma-33P]-ATP by scintillation counting method
In short: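 IC50 measured in a contracted radiometric kinase assay with ATP at the experimentally determined Km(ATP) of each kinase. Apparent Ki was derived by Cheng-Prusoff: Ki = IC50/(1+[ATP]/Km(ATP)).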

KG-1a = experiment: Growth inhibition human KG-1a cells after 72 hrs by resazurin or MTT assay; assay type: functional; in short: as §1
THP-1 = experiment: Growth inhibition human THP1 cells after 72 hrs by resazurin or MTT assay; assay type: functional; in short: as §1
[6] = Growth inhibition human WI38 cells after 72 hrs by resazurin or MTT assay; assay type: cell-based; conditions: WI-38 cells
HCT-116 = experiment: Growth inhibition human HCT-116 cells after 72 hrs by resazurin or MTT assay; assay type: functional; in short: as §1
HL-60 = experiment: Growth inhibition human HL-60 cells after 72 hrs by resazurin or MTT assay; assay type: functional; in short: as §1
[7] = Toxicity in BALB/c mouse assessed as increase in number of alveolar macrophages at 70 mg/kg, po administered once daily for 7 days and measured on day 15; assay type: organism-based; conditions: in vivo, 168 h, time 7 day
[8] = Tmax in Sprague-Dawley rat at 20 mg/kg, po measured up to 24 hrs by LC-MS/MS analysis; assay type: ADME, organism-based; conditions: in vivo
[9] = Toxicity in BALB/c mouse assessed as granulocytes at 70 mg/kg, po administered once daily for 7 days and measured on day 15 by flow cytometric analysis; assay type: organism-based; conditions: in vivo, 168 h, time 7 day
[10] = Toxicity in BALB/c mouse assessed as increase in dead splenocytes at 70 mg/kg, po administered once daily for 7 days and measured on day 15 by flow cytometric analysis; assay type: organism-based; conditions: in vivo, 168 h, time 7 day
[11] = Toxicity in BALB/c mouse assessed as dendritic cells at 70 mg/kg, po administered once daily for 7 days and measured on day 15 by flow cytometric analysis; assay type: organism-based; conditions: in vivo, 168 h, time 7 day
[12] = Half life in Sprague-Dawley rat at 20 mg/kg, po measured up to 24 hrs by LC-MS/MS analysis; assay type: ADME, organism-based; conditions: in vivo
[13] = Cmax in Sprague-Dawley rat at 5 mg/kg, iv measured up to 24 hrs by LC-MS/MS analysis; assay type: ADME, organism-based; parameters: route intravenous, dose 5 mg/kg, time <=24; conditions: in vivo
T47D = experiment: Growth inhibition human T47D cells after 72 hrs by resazurin or MTT assay; assay type: functional; in short: as §1
MCF7 = experiment: Growth inhibition human MCF7 cells after 72 hrs by resazurin or MTT assay; assay type: functional; in short: as §1
[14] = Toxicity in BALB/c mouse assessed as vasculitis in blood vessels at 70 mg/kg, po administered once daily for 7 days and measured on day 15; assay type: organism-based; conditions: in vivo, 168 h, time 7 day
[15] = Cmax in Sprague-Dawley rat at 20 mg/kg, po measured up to 24 hrs by LC-MS/MS analysis; assay type: ADME, organism-based; parameters: route oral, dose 20 mg/kg, time <=24; conditions: in vivo
MDA-MB-453 = experiment: Growth inhibition human MDA-MB-453 cells after 72 hrs by resazurin or MTT assay; assay type: functional; in short: as §1
[16] = Toxicity in BALB/c mouse assessed as increase in CD3-T cells at 70 mg/kg, po administered once daily for 7 days and measured on day 15 by flow cytometric analysis; assay type: organism-based; conditions: in vivo, 168 h, time 7 day
CDK8/Cyclin C = CDK8/Cyclin C (Homo sapiens, UniProt P49336); experiment: Inhibition of CDK8/cyclin C (unknown origin) using RBER-IRStide as substrate incubated for 60 mins in presence of [gamma33P]ATP by scintillation counting method; assay type: protein-complex assay
NB-4 = experiment: Growth inhibition human NB4 cells after 72 hrs by resazurin or MTT assay; assay type: functional; in short: as §1
[17] = Toxicity in BALB/c mouse assessed as monocytes at 70 mg/kg, po administered once daily for 7 days and measured on day 15 by flow cytometric analysis; assay type: organism-based; conditions: in vivo, 168 h, time 7 day
[18] = Toxicity in BALB/c mouse assessed as interstitial pneumonitis in lung at 70 mg/kg, po administered once daily for 7 days and measured on day 15; assay type: organism-based; conditions: in vivo, 168 h, time 7 day
[19] = AUC in Sprague-Dawley rat at 5 mg/kg, iv measured up to 24 hrs by LC-MS/MS analysis; assay type: ADME, organism-based; parameters: route intravenous, dose 5 mg/kg, time <=24; conditions: in vivo
COLO 205 = experiment: Growth inhibition human COLO 205 cells after 72 hrs by resazurin or MTT assay; assay type: functional; in short: as §1
[20] = Effect on total STAT1 level in human MV4-11 cells at 1 to 5 times of GI50 concentration after 2 hrs by Western blot analysis; assay type: ADME, cell-based; conditions: mv4-11, 2 h
MDA-MB-231 = experiment: Growth inhibition human MDA-MB-231 cells after 72 hrs by resazurin or MTT assay; assay type: functional; in short: as §1
Kasumi 1 = experiment: Growth inhibition human Kasumi-1 cells after 72 hrs by resazurin or MTT assay; assay type: functional; in short: as §1
[21] = Toxicity in BALB/c mouse assessed as B cells at 70 mg/kg, po administered once daily for 7 days and measured on day 15 by flow cytometric analysis; assay type: organism-based; conditions: in vivo, 168 h, time 7 day
[22] = Oral bioavailability in Sprague-Dawley rat at 20 mg/kg measured up to 24 hrs by LC-MS/MS analysis; assay type: ADME, organism-based; conditions: in vivo

Protein kinase C theta type, sequence (Q04759 whole entry): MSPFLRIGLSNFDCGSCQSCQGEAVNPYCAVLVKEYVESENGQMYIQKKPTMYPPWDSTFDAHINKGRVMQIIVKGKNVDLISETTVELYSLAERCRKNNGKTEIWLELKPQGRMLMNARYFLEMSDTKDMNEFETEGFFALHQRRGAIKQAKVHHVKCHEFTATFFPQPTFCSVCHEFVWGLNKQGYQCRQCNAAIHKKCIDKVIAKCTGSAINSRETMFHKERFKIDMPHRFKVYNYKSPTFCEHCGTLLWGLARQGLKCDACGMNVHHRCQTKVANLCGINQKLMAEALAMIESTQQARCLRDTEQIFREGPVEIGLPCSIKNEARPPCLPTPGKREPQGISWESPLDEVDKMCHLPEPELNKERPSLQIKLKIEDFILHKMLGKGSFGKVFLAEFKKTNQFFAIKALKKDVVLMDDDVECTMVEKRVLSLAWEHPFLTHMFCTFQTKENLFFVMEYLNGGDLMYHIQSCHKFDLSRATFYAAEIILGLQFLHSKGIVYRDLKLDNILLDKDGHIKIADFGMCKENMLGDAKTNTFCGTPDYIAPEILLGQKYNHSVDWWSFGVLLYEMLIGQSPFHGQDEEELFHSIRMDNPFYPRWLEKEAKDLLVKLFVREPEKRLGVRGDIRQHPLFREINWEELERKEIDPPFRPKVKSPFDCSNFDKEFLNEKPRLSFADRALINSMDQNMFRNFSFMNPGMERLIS
CDK8/Cyclin C, sequence (P49336 whole entry): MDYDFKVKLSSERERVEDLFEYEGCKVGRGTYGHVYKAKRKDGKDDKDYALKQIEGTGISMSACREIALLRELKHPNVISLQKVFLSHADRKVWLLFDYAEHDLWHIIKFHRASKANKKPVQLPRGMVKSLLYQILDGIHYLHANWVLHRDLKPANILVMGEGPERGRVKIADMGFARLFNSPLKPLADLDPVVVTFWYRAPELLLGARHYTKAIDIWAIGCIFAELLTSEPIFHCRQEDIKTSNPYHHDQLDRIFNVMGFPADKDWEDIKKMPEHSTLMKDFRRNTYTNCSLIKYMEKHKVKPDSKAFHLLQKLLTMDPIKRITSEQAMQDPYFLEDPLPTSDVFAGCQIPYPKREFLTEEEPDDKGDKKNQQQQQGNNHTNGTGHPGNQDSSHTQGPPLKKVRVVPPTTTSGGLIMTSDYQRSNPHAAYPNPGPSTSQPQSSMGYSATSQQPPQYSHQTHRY
CDK8/Cyclin C, sequence (P24863 whole entry, further chain): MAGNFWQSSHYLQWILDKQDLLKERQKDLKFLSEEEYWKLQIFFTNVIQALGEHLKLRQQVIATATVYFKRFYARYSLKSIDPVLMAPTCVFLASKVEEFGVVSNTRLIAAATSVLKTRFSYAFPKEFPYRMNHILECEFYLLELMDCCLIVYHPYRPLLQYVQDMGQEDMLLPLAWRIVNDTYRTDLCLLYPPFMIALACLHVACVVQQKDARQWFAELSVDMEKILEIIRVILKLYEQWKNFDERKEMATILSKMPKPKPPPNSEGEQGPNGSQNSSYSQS

O=C1NCCC12CCN(c1c(Cl)cncc1-c1cc3ccccc3o1)CC2
half-life [1]: 0.9 h | GI50 (HT-29): 44.2 µM | Activity [2]: Non-Toxic | GI50 (A2780): 21.4 µM | GI50 (PANC-1): > 50 µM | Activity [3]: Non-Toxic | GI50 (MV4-11): 0.36 µM | GI50 (KG-1): 7.13 µM | GI50 (MOLM-13): 6.18 µM | Vd [4]: 1.11 L/kg | GI50 (U-937): 1.36 µM | Ki [5]: 0.109 µM | GI50 (KG-1a): 19.55 µM | GI50 (THP-1): > 50 µM | GI50 at 72 h [6]: 48.1 µM | GI50 (HCT-116): 40.6 µM | GI50 (HL-60): 35.3 µM | Activity [7]: Non-Toxic | Tmax [8]: 2.75 h | Activity [9]: Non-Toxic | Activity [10]: Non-Toxic | Activity [11]: Non-Toxic | half-life [12]: 2.24 h | Cmax [13]: 14.4 µM | GI50 (T47D): 16.2 µM | GI50 (MCF7): > 50 µM | Activity [14]: Non-Toxic | Cmax [15]: 2.77 µM | GI50 (MDA-MB-453): 23.3 µM | Activity [16]: Toxic | Ki (CDK8/Cyclin C): 0.014 µM | GI50 (NB-4): 40.8 µM | Activity [17]: Non-Toxic | Activity [18]: Non-Toxic | AUC at 24 h [19]: 9.7 µM·h | GI50 (COLO 205): > 50 µM | Activity [20]: Non-Toxic | GI50 (MDA-MB-231): 40.7 µM | GI50 (Kasumi 1): > 50 µM | Activity [21]: Non-Toxic | bioavailability [22]: 38%

Cn1cc(-c2ccc(-c3cncc(Cl)c3N3CCC4(CCNC4=O)CC3)cc2)cn1
half-life [1]: 1.08 h | GI50 (HT-29): 48.6 µM | Activity [2]: Toxic | GI50 (A2780): 35.9 µM | GI50 (PANC-1): 0.55 µM | Activity [3]: Toxic | GI50 (MV4-11): 0.03 µM | GI50 (KG-1): 19.98 µM | GI50 (MOLM-13): 2.8 µM | Vd [4]: 1.38 L/kg | GI50 (U-937): 22.4 µM | Ki [5]: 0.061 µM | GI50 (KG-1a): 32.71 µM | GI50 (THP-1): > 50 µM | GI50 at 72 h [6]: > 50 µM | GI50 (HCT-116): 46.2 µM | GI50 (HL-60): > 50 µM | Activity [7]: Toxic | Tmax [8]: 1.33 h | Activity [9]: Non-Toxic | Activity [10]: Non-Toxic | Activity [11]: Non-Toxic | half-life [12]: 4.24 h | Cmax [13]: 10.6 µM | GI50 (T47D): 15.1 µM | GI50 (MCF7): > 50 µM | Activity [14]: Toxic | Cmax [15]: 4.06 µM | GI50 (MDA-MB-453): 43.1 µM | Activity [16]: Toxic | Ki (CDK8/Cyclin C): 0.009 µM | GI50 (NB-4): > 50 µM | Activity [17]: Non-Toxic | Activity [18]: Toxic | AUC at 24 h [19]: 10.5 µM·h | GI50 (COLO 205): 37.7 µM | Activity [20]: Non-Toxic | GI50 (MDA-MB-231): 29.9 µM | GI50 (Kasumi 1): 37 µM | Activity [21]: Non-Toxic | bioavailability [22]: 41%
